As a reminder, the IC50 is the concentration at which inhibition is half-maximal.

Active and inactive are the calls of the source. No cut-off for these calls is given here.

Here are results for two compounds from ChEMBL document CHEMBL4020842, “Discovery of N1-(4-((7-Cyclopentyl-6-(dimethylcarbamoyl)-7 H-pyrrolo[2,3- d]pyrimidin-2-yl)amino)phenyl)- N8-hydroxyoctanediamide as a Novel Inhibitor Targeting Cyclin-dependent Kinase 4/9 (CDK4/9) and Histone Deacetlyase1 (HDAC1) against Malignant Cancer” (J Med Chem, 2018).

Assay [1] deals with MDA-MB-231. Description: Cell cycle arrest in human MDA-MB-231 cells assessed as accumulation at G0/G1 phase after 24 hrs by propidium iodide staining based flow cytometry. In kind it is functional. A digest of the protocol:
(§1)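 Cells were exposed for 24 h to a range of concentrations (625 nM, 2.5 and 10 µM), with DMSO vehicle as control. They were then stained with propidium iodide and analysed by flow cytometry to obtain the percentages of cells in G0/G1, S and G2 phases.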
For orientation: Flow cytometry measures light scatter and fluorescence of single cells or particles in a stream.

In assay [2] the test system is A549. Description: Cell cycle arrest in human A549 cells assessed as accumulation at G0/G1 phase after 24 hrs by propidium iodide staining based flow cytometry. It is filed as functional. In outline: as §1
The test system of another assay is NCI-H1299. Nature of the assay: Cytotoxicity against human NCI-H1299 cells assessed as reduction in cell viability after 72 hrs by CCK8 assay. It is filed as functional, cell-based. The conditions noted are these: NCI-H1299, 72 h. A general note: Tetrazolium assays rely on reduction of a dye to a coloured formazan, in cell work by metabolically active cells.
Assay [3] concerns MDA-MB-231. Nature of the assay: Cytotoxicity against human MDA-MB-231 cells assessed as reduction in cell viability after 72 hrs by CCK8 assay. In kind it is functional, cell-based. The note with it: MDA-MB-231, 72 h.
Assay [4] relates to HepG2. Description: Cell cycle arrest in human HepG2 cells assessed as accumulation at G0/G1 phase after 24 hrs by propidium iodide staining based flow cytometry. It is filed as functional. In outline: as §1
Assay [5] relates to A549. Nature of the assay: Cytotoxicity against human A549 cells assessed as reduction in cell viability after 72 hrs by CCK8 assay. It is filed as functional, cell-based. The conditions noted are these: A549, 72 h.
Assay [6] has as its system Hep 3B2. Nature of the assay: Cytotoxicity against human Hep3B cells assessed as reduction in cell viability after 72 hrs by CCK8 assay.
In assay [7] the test system is 4T1. Description: Antitumor activity against mouse Fluc-labeled 4T1 cells implanted in Balb/c mouse assessed as tumor growth inhibition at 130 mg/kg, ip administered daily for 18 days measured after 8 to 25 days by bioluminescence assay relative to control. The note with it: 4T1, ip, read-out: TGI. It is filed as functional.
The test system of assay [8] is HepG2. Nature of the assay: Cytotoxicity against human HepG2 cells assessed as reduction in cell viability after 72 hrs by CCK8 assay. The conditions noted are these: HepG2, 72 h. In kind it is functional, cell-based.
A further assay relates to MDA-MB-468. Nature of the assay: Cytotoxicity against human MDA-MB-468 cells assessed as reduction in cell viability after 72 hrs by CCK8 assay. The note with it: MDA-MB-468, 72 h. It is filed as functional, cell-based.
In assay [9] the test system is 4T1. Description: Antitumor activity against mouse Fluc-labeled 4T1 cells implanted in Balb/c mouse assessed as tumor growth inhibition at 130 mg/kg, po administered daily via gavage for 18 days by bioluminescence assay relative to control. It is filed as functional. The conditions noted are these: 4T1, po, 432 h, read-out: TGI.
For assay [10], the system named is 4T1. Nature of the assay: Antitumor activity against mouse Fluc-labeled 4T1 cells implanted in Balb/c mouse assessed as reduction in tumor weight at 130 mg/kg, ip administered daily for 18 days measured after 8 to 25 days. It is filed as functional, organism-based. A digest of the protocol: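 Luciferase (Fluc) reporter introduced into 4T1 cells by lentiviral transduction. Cells implanted orthotopically into mammary fat pads of female BALB/c mice aged 6–8 weeks. Once tumours averaged 100 mm3, dosing was daily by IP injection. Bioluminescence imaging was done at days 8 and 25 to reflect viable tumour cell number. Tumour weight was recorded at study end.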

Assay [11] has as its system T47D. Nature of the assay: Cytotoxicity against human T47D cells assessed as reduction in cell viability after 72 hrs by CCK8 assay. It is filed as functional, cell-based.
The test system of assay [12] is NCI-H460. Description: Cytotoxicity against human NCI-H460 cells assessed as reduction in cell viability after 72 hrs by CCK8 assay. It is filed as functional, cell-based. The conditions noted are these: NCI-H460, 72 h.
Assay [13] deals with NCI-H460. Nature of the assay: Cell cycle arrest in human NCI-H460 cells assessed as accumulation at G0/G1 phase after 24 hrs by propidium iodide staining based flow cytometry. In kind it is functional. In outline: as §1
For assay [14], the system named is T47D. Nature of the assay: Cell cycle arrest in human T47D cells assessed as accumulation at G0/G1 phase after 24 hrs by propidium iodide staining based flow cytometry. In kind it is functional. In outline: as §1
Assay [15] deals with Hep 3B2. Nature of the assay: Cell cycle arrest in human Hep3B cells assessed as accumulation at G0/G1 phase after 24 hrs by propidium iodide staining based flow cytometry. It is filed as functional. In outline: as §1
Assay [16] deals with 4T1. Nature of the assay: Cytotoxicity against mouse 4T1 cells assessed as reduction in cell viability after 72 hrs by CCK8 assay. It is filed as functional, cell-based. The conditions noted are these: 4T1, 72 h.
The subject of assay [17] is MDA-MB-231. Description: Induction of apoptosis in human MDA-MB-231 cells assessed as late apoptotic cells at 10 uM after 48 hrs by annexin V-FITC/propidium iodide staining based flow cytometry (reference value: 1.53%). It is filed as functional.
For assay [18], the system named is T47D. Nature of the assay: Induction of apoptosis in human T47D cells assessed as live cells at 10 uM after 48 hrs by annexin V-FITC/propidium iodide staining based flow cytometry (reference value: 85.3%). In kind it is functional.
For assay [19], the system named is MDA-MB-231. Nature of the assay: Induction of apoptosis in human MDA-MB-231 cells assessed as live cells at 10 uM after 48 hrs by annexin V-FITC/propidium iodide staining based flow cytometry (reference value: 98.1%). It is filed as functional.
For assay [20], the system named is HepG2. Description: Induction of apoptosis in human HepG2 cells assessed as late apoptotic cells at 10 uM after 48 hrs by annexin V-FITC/propidium iodide staining based flow cytometry (reference value: 0.64%). In kind it is functional.
Assay [21] concerns Hep 3B2. Nature of the assay: Induction of apoptosis in human Hep3B cells assessed as live cells at 10 uM after 48 hrs by annexin V-FITC/propidium iodide staining based flow cytometry (reference value: 97.9%). It is filed as functional.
The test system of assay [22] is A549. Nature of the assay: Induction of apoptosis in human A549 cells assessed as necrotic cells at 10 uM after 48 hrs by annexin V-FITC/propidium iodide staining based flow cytometry (reference value: […]%). In kind it is functional.
In assay [23] the test system is A549. Description: Induction of apoptosis in human A549 cells assessed as early apoptotic cells at 10 uM after 48 hrs by annexin V-FITC/propidium iodide staining based flow cytometry (reference value: 0.41%). In kind it is functional.
Assay [24] has as its system NCI-H460. Nature of the assay: Induction of apoptosis in human NCI-H460 cells assessed as early apoptotic cells at 10 uM after 48 hrs by annexin V-FITC/propidium iodide staining based flow cytometry (reference value: 0.11%). It is filed as functional.
Assay [25] concerns T47D. Description: Induction of apoptosis in human T47D cells assessed as early apoptotic cells at 10 uM after 48 hrs by annexin V-FITC/propidium iodide staining based flow cytometry (reference value: 7.7%). It is filed as functional.
The test system of assay [26] is A549. Description: Induction of apoptosis in human A549 cells assessed as late apoptotic cells at 10 uM after 48 hrs by annexin V-FITC/propidium iodide staining based flow cytometry (reference value: 0.88%). In kind it is functional.
Assay [27] deals with NCI-H460. Nature of the assay: Induction of apoptosis in human NCI-H460 cells assessed as live cells at 10 uM after 48 hrs by annexin V-FITC/propidium iodide staining based flow cytometry (reference value: 97.3%). In kind it is functional.
The subject of assay [28] is A549. Nature of the assay: Induction of apoptosis in human A549 cells assessed as live cells at 10 uM after 48 hrs by annexin V-FITC/propidium iodide staining based flow cytometry (reference value: 92.7%). It is filed as functional.
Assay [29] relates to Hep 3B2. Nature of the assay: Induction of apoptosis in human Hep3B cells assessed as necrotic cells at 10 uM after 48 hrs by annexin V-FITC/propidium iodide staining based flow cytometry (reference value: 4.97%). It is filed as functional.
Assay [30] concerns MDA-MB-231. Description: Induction of apoptosis in human MDA-MB-231 cells assessed as early apoptotic cells at 10 uM after 48 hrs by annexin V-FITC/propidium iodide staining based flow cytometry (reference value: 0.4%). In kind it is functional.
The test system of assay [31] is MDA-MB-231. Nature of the assay: Induction of apoptosis in human MDA-MB-231 cells assessed as necrotic cells at 10 uM after 48 hrs by annexin V-FITC/propidium iodide staining based flow cytometry (reference value: […]). In kind it is functional.
Assay [32] relates to T47D. Description: Induction of apoptosis in human T47D cells assessed as necrotic cells at 10 uM after 48 hrs by annexin V-FITC/propidium iodide staining based flow cytometry (reference value: 0.8%). In kind it is functional.
Assay [33] concerns HepG2. Description: Induction of apoptosis in human HepG2 cells assessed as live cells at 10 uM after 48 hrs by annexin V-FITC/propidium iodide staining based flow cytometry (reference value: 96.7%). In kind it is functional.
For assay [34], the system named is NCI-H460. Nature of the assay: Induction of apoptosis in human NCI-H460 cells assessed as necrotic cells at 10 uM after 48 hrs by annexin V-FITC/propidium iodide staining based flow cytometry (reference value: 1.34%). It is filed as functional.
The subject of assay [35] is HepG2. Nature of the assay: Induction of apoptosis in human HepG2 cells assessed as necrotic cells at 10 uM after 48 hrs by annexin V-FITC/propidium iodide staining based flow cytometry (reference value: 2.32%). It is filed as functional.
Assay [36] relates to T47D. Nature of the assay: Induction of apoptosis in human T47D cells assessed as late apoptotic cells at 10 uM after 48 hrs by annexin V-FITC/propidium iodide staining based flow cytometry (reference value: 6.16%). In kind it is functional.
Assay [37] relates to NCI-H460. Description: Induction of apoptosis in human NCI-H460 cells assessed as late apoptotic cells at 10 uM after 48 hrs by annexin V-FITC/propidium iodide staining based flow cytometry (reference value: 1.29%). In kind it is functional.
For assay [38], the system named is HepG2. Nature of the assay: Induction of apoptosis in human HepG2 cells assessed as early apoptotic cells at 10 uM after 48 hrs by annexin V-FITC/propidium iodide staining based flow cytometry (reference value: 0.3%). In kind it is functional.
For assay [39], the system named is Hep 3B2. Description: Induction of apoptosis in human Hep3B cells assessed as late apoptotic cells at 10 uM after 48 hrs by annexin V-FITC/propidium iodide staining based flow cytometry (reference value: 5.25%). It is filed as functional.

As to `CN(C)C(=O)c1cc2cnc(Nc3ccc(N4CCNCC4)cn3)nc2n1C1CCCC1` [RIBOCICLIB], the outcome in the assay with MDA-MB-231 [1], in the assay on A549 [2], in the assay on HepG2 [4], in the assay with 4T1 [10], with NCI-H460 [13] and in the assay on T47D [14] was Active. Also, in the assay on Hep 3B2 [15], the result was Active. Also, the IC50 was 5.46 µM in the assay with NCI-H1299; above 10 µM in the assay on MDA-MB-231 [3]; above 10 µM in the assay with A549 [5]; above 10000 nM in the assay with Hep 3B2 [6]; above 10 µM in the assay with HepG2 [8]; above 10 µM with MDA-MB-468. Also, the half-inhibitory concentration (IC50) is 6.23 µM with T47D [11], above 10 µM with NCI-H460 [12] and above 10 µM in the assay on 4T1 [16]. The inhibition in vivo at 130 mg/kg with 4T1 [7] was 68.5%; in the assay on 4T1 [9], 38.9%.
On to `O=C(CCCCCCC(=O)Nc1ccccc1)NO` [VORINOSTAT], for which the Activity came out at 18.7% in the assay with MDA-MB-231 [17]; 20.4% in the assay with T47D [18]; 74.8% in the assay on MDA-MB-231 [19]; 14% in the assay on HepG2 [20]; 53.2% with Hep 3B2 [21]; 18.1% with A549 [22]. Also, the Activity with A549 [23] was 6.41%; with NCI-H460 [24] it was 2.2%; in the assay with T47D [25] it was 48.6%; in the assay with A549 [26], 33.4%; in the assay on NCI-H460 [27], 86.6%; with A549 [28], 42.1%. The Activity was determined as 3.43% in the assay with Hep 3B2 [29]; 3.74% in the assay on MDA-MB-231 [30]; 2.72% with MDA-MB-231 [31]; 4.48% with T47D [32]; 74.9% in the assay on HepG2 [33]; 4.81% in the assay on NCI-H460 [34]. In addition, the Activity in the assay on HepG2 [35] was 5.69%; in the assay on T47D [36], 26.4%; with NCI-H460 [37], 6.4%; with HepG2 [38] it was 5.43%; with Hep 3B2 [39], 32.8%. For the same compound, the half-maximal inhibitory concentration (IC50) with Hep 3B2 [6] worked out at 2300 nM. Also, the result in the assay on 4T1 [10] was Active.
